From ChEMBL document CHEMBL1153230, “Synthesis and evaluation of 3-amino-6-aryl-pyridazines as selective CB(2) agonists for the treatment of inflammatory pain” (Bioorg Med Chem Lett, 2010)
Values after ≈ are worked out from the molar mass of the structure shown. Active and inactive are the calls of the source. No cut-off for these calls is given here.

Assays:
Cannabinoid receptor 2 [1] = molecular target: T1, Cannabinoid receptor 2 (Homo sapiens, UniProt P34972); assay: Agonist activity at human CB2 receptor; assay type: functional
Procedure, shortened: (§1)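 Agonist pEC50 and efficacy at human receptor. Efficacy is expressed as a percentage relative to HU210 efficacy. Values are the mean of at least two determinations.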

Cannabinoid receptor 2 [2] = molecular target: T1, Cannabinoid receptor 2; assay: Agonist activity at human CB2 receptor relative to HU210; assay type: functional; procedure, shortened: as §1
Cannabinoid receptor 1 [3] = molecular target: T2, Cannabinoid receptor 1 (Homo sapiens, UniProt P21554); assay: Agonist activity at human CB1 receptor; assay type: functional; procedure, shortened: as §1
Cannabinoid receptor 1 [4] = molecular target: T2, Cannabinoid receptor 1; assay: Agonist activity at human CB1 receptor up to 30 uM; assay type: functional
Procedure, shortened: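 Human CB1 receptor agonist assay, tested at concentrations up to 30 µM (method per cited reference). Potency reported as pEC50. Efficacy is expressed as a percentage of the efficacy of the full agonist HU210. Values are the mean of at least two determinations.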

[5] = Aqueous solubility of the compound; assay type: physicochemical
Cannabinoid receptor 1 [6] = molecular target: T2, Cannabinoid receptor 1; assay: Agonist activity at human CB1 receptor relative to HU210; assay type: functional; procedure, shortened: as §1
[7] = Blood clearance in rat at 1 mg/kg, iv; assay type: ADME, organism-based; parameters: dose 1 mg/kg, route intravenous
Procedure, shortened: (§2)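 Rats given an intravenous infusion at a target dose of 1 mg free base/kg for pharmacokinetic parameters.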

[8] = Volume of distribution at steady state in rat at 1 mg/kg, iv; assay type: ADME, organism-based; parameters: dose 1 mg/kg, route intravenous; settings: in vivo, read-out: Vdss; procedure, shortened: as §2
[9] = Half life in rat at 1 mg/kg, iv; assay type: ADME, organism-based; parameters: dose 1 mg/kg, route intravenous; settings: in vivo; procedure, shortened: as §2
[10] = Cmax in rat at 3 mg/kg, po; assay type: ADME, organism-based; parameters: dose 3 mg/kg, route oral; settings: in vivo
Procedure, shortened: (§3)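 Rats given a single oral dose by gastric gavage, formulated in 1% (w/v) aqueous methylcellulose, at a target dose of 3 mg/kg free base, for pharmacokinetic parameters.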

[11] = Tmax in rat at 3 mg/kg, po; assay type: ADME, organism-based; parameters: dose 3 mg/kg, route oral; settings: in vivo; procedure, shortened: as §3
[12] = Oral bioavailability in rat at 3 mg/kg; assay type: ADME, organism-based; settings: in vivo; procedure, shortened: as §3
[13] = Drug level in rat blood at 1 mg/kg, po after 1 hr; assay type: ADME, organism-based; parameters: dose 1 mg/kg, route oral
Procedure, shortened: (§4)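 Rat blood and brain tissue samples taken from FCA weight-bearing study animals 1 h after a 1 mg/kg oral dose. Compound concentrations measured in each; brain:blood ratio derived from the two concentrations.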

[14] = Drug level in rat brain at 1 mg/kg, po after 1 hr; assay type: ADME, organism-based; parameters: dose 1 mg/kg, route oral; settings: read-out: Drug uptake; procedure, shortened: as §4
[15] = Ratio of drug level in brain to blood in rat at 1 mg/kg, po; assay type: ADME, organism-based; parameters: dose 1 mg/kg, route oral; procedure, shortened: as §4
Rattus norvegicus = assay: Toxicity in rat assessed as induction of hypothermia up to 300 mg/kg po; assay type: organism-based; parameters: dose 300 mg/kg, route oral; settings: in vivo
[16] = Cmax in rat brain at 6.6 uM; assay type: ADME, organism-based; parameters: dose 6.6 uM

T2 sequence (P21554 whole entry): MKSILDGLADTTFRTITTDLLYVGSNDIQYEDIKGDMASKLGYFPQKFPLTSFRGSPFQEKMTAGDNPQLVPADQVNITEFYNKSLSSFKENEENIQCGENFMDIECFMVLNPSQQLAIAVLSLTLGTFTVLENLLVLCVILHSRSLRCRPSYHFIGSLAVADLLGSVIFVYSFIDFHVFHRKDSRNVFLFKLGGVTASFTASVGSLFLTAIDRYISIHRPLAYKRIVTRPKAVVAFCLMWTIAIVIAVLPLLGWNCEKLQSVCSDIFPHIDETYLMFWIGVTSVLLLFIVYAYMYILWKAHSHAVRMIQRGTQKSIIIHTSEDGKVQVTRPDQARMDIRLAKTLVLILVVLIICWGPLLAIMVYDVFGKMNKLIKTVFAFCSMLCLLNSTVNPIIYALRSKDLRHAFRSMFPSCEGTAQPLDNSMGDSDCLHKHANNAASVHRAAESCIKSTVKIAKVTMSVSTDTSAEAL
T1 sequence (P34972 whole entry): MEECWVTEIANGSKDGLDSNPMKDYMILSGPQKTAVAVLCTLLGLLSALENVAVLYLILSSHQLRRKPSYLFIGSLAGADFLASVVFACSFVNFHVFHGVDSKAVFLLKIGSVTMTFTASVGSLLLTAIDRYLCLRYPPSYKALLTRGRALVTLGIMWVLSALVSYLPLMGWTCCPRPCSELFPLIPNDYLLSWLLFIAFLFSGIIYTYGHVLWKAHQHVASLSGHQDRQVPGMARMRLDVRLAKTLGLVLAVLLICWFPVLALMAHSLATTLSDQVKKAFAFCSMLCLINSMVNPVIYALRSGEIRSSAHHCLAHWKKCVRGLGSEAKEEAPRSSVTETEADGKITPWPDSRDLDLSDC

SMILES | EC50 (Cannabinoid receptor 2 [1]) [nM] | Efficacy (Cannabinoid receptor 2 [2]) [%] | EC50 (Cannabinoid receptor 1 [3]) [nM] | further results
FC1(F)CCN(c2ccc(-c3cccc(Cl)c3Cl)nn2)CC1 | 15.8 | 83 | > 31600 | –
Clc1cccc(-c2ccc(N3CCCCC3)nn2)c1Cl | 6.31 | 86 | > 31600 | –
Clc1cccc(-c2ccc(N3CCOCC3)cc2)c1Cl | 39.8 | 86 | – | Activity (Cannabinoid receptor 1 [4]): inactive
Clc1cc(Cl)c(Cl)c(-c2ccc(N3CCOCC3)nn2)c1 | 50.1 | 78 | > 31600 | –
FC(F)(F)c1ccccc1-c1ccc(N2CCOCC2)nn1 | 1260 | 78 | > 31600 | –
Clc1ccc(-c2ccc(N3CCOCC3)nn2)c(Cl)c1 | > 31600 | – | > 31600 | –
C[C@@H]1CC[C@H](C)N1c1ccc(-c2cccc3ncccc23)nn1 | 200 | 75 | > 31600 | –
Clc1cccc(-c2cnc(N3CCOCC3)nc2)c1Cl | 200 | 67 | – | Activity (Cannabinoid receptor 1 [4]): inactive
Clc1cccc(-c2ccc(N3CCCC3)nn2)c1Cl | 25.1 | 56 | > 31600 | –
Clc1cccc(-c2cnc(N3CCOCC3)cn2)c1Cl | 39.8 | 89 | – | Activity (Cannabinoid receptor 1 [4]): inactive; solubility [5]: 1 µg/mL (≈ 3.22 µM)
C[C@@H]1CC[C@H](C)N1c1ccc(-c2cccc3cnccc23)nn1 | 39.8 | 93 | 20000 | Efficacy (Cannabinoid receptor 1 [6]): 52%
c1ccc(COc2ccccc2-c2ccc(N3CCOCC3)nn2)cc1 | 631 | 45 | 3980 | Efficacy (Cannabinoid receptor 1 [6]): 11%
Clc1cccc(-c2cnc(N3CCOCC3)nn2)c1Cl | 100 | 78 | – | Activity (Cannabinoid receptor 1 [4]): inactive
Clc1ccccc1-c1ccc(N2CCOCC2)nn1 | 1580 | 77 | > 31600 | –
Clc1cccc(-c2ccc(N3CCOCC3)nn2)c1Cl | 79.4 | 76 | > 31600 | Activity (Cannabinoid receptor 1 [4]): inactive; solubility [5]: 6 µg/mL (≈ 19.3 µM)
Clc1cccc(-c2ccc(N3CCOCC3)nc2)c1Cl | – | – | – | Activity (Cannabinoid receptor 1 [4]): inactive
C[C@@H]1CC[C@H](C)N1c1ccc(-c2c[nH]c3ccccc23)nn1 | 251 | 61 | > 31600 | –
Clc1cccc(-c2ccc(NC3CCOCC3)nn2)c1Cl | > 31600 | – | > 31600 | –

SMILES | EC50 (Cannabinoid receptor 2 [1]) [nM] | Efficacy (Cannabinoid receptor 2 [2]) [%] | EC50 (Cannabinoid receptor 1 [3]) [nM] | further results
O=S1(=O)CCN(c2ccc(-c3cccc(Cl)c3Cl)nn2)CC1 | 631 | 89 | > 31600 | –
C[C@@H]1CC[C@H](C)N1c1ccc(-c2cccc3cccnc23)nn1 | 79.4 | 82 | > 31600 | –
C[C@@H]1C=C[C@H](C)N1c1ccc(-c2cccc(Cl)c2Cl)nn1 | 0.631 | 93 | 6310 | Efficacy (Cannabinoid receptor 1 [6]): 21%
C[C@@H]1CC[C@H](C)N1c1ccc(-c2cncc3ccccc23)nn1 | 10 | 85 | 7940 | Efficacy (Cannabinoid receptor 1 [6]): 71%; clearance [7]: 57 mL/min/kg; Vd [8]: 1.7 L/kg; half-life [9]: 18 min; Cmax [10]: 340 nM; Tmax [11]: 54 min; bioavailability [12]: 26%; concentration at 1 h [13]: 300 nM; concentration at 1 h [14]: 500 nM; Kp [15]: 1; Activity (Rattus norvegicus): Toxic; Cmax at 6.6 µM [16]: 11000 nM
COc1ccc(-c2ccc(N3CCOCC3)nn2)c(Cl)c1 | > 31600 | – | > 31600 | –
FC(F)(F)c1cccc(-c2ccc(N3CCOCC3)nn2)c1 | 1000 | 15 | > 31600 | –
C[C@@H]1CC[C@H](C)N1c1ccc(-c2cc3ccccc3o2)nn1 | 158 | 70 | > 31600 | –
Cc1cccc(-c2ccc(N3CCOCC3)nn2)c1C | 2000 | 71 | > 31600 | –
Clc1cccc(-c2ccc(NC3CCCCC3)nn2)c1Cl | 200 | 69 | > 31600 | –
C[C@@H]1CC[C@H](C)N1c1ccc(-c2cccc(Cl)c2Cl)nn1 | 1.26 | 83 | 2510 | Efficacy (Cannabinoid receptor 1 [6]): 57%
c1ccc(COc2cccc(-c3ccc(N4CCOCC4)nn3)c2)cc1 | > 31600 | – | > 31600 | –
COc1ccccc1-c1ccc(N2CCOCC2)nn1 | 12600 | 37 | > 31600 | –
Clc1ccc(Cl)c(-c2ccc(N3CCOCC3)nn2)c1 | 398 | 39 | > 31600 | –
Cc1ccccc1-c1ccc(N2CCOCC2)nn1 | 7940 | 38 | > 31600 | –
FC(F)(F)Oc1ccccc1-c1ccc(N2CCOCC2)nn1 | 1260 | 55 | > 31600 | –
Clc1cccc(-c2ncc(N3CCOCC3)cn2)c1Cl | 50.1 | 92 | – | Activity (Cannabinoid receptor 1 [4]): inactive; solubility [5]: < 1 µg/mL
Cc1ccc(-c2ccc(N3CCOCC3)nn2)c(Cl)c1 | > 31600 | – | > 31600 | –
FC(F)(F)c1cccc(-c2ccc(N3CCOCC3)nn2)c1C(F)(F)F | 158 | 75 | > 31600 | –
